# Experimental data: article PMC7723568 (Annals of Translational Medicine, 2020)
# Entries after “also recorded” stand apart in the source; their conditions may differ. Where no end group is shown, it is not given here.
# How the values were obtained:
# MKN-45 cells = assay: Immunofluorescence staining of MKN-45 cells; format: cell-based; conditions: 5 µM FITC-labeled peptide, 37 °C, 10 min, co-stained with anti-CD44v6 antibody
# Summary of the method: (§1)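 Gastric cancer cells were grown in RPMI 1640 with 10% FBS and seeded on coverslips overnight. They were fixed in 4% paraformaldehyde and blocked in 3% BSA. Cells were labelled with monoclonal anti-CD44v6 (1:500, 1 h) and a Cy3 secondary, then with 5 µM FITC-peptide at 37 °C for 10 min. Nuclei were stained with DAPI; imaging was by fluorescence microscopy at ×400.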
# [1] = tested on: CD44v3–v10 over expressed HEK-293 cells; assay: Immunofluorescence staining of CD44v3–v10 over expressed HEK-293 cells; format: cell-based, human; conditions: 5 µM rhodamine B-labeled peptide; GFP reporter
# Summary of the method: (§2)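 HEK-293 cells were grown in DMEM with 10% FBS and transfected 48 h beforehand with a GFP-reporter CD44v3–v10 plasmid or an empty plasmid. Cells were fixed in 4% paraformaldehyde and blocked in 3% BSA. They were then stained with 5 µM rhodamine B-labelled peptide, with scrambled peptide as control. Nuclei were stained with DAPI, and cells were imaged by fluorescence microscopy at ×400.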
# [2] = tested on: HEK-293 cells transfected with empty plasmids; assay: Immunofluorescence staining of HEK-293 cells transfected with empty plasmid; format: cell-based, human; conditions: 5 µM rhodamine B-labeled peptide; GFP reporter
# Summary of the method: as §2
# MKN-28 cells = assay: Immunofluorescence staining of MKN-28 cells; format: cell-based; conditions: 5 µM FITC-labeled peptide, 37 °C, 10 min, co-stained with anti-CD44v6 antibody
# Summary of the method: as §1
# [3] = tested on: excised tumor and organs (liver, stomach, kidney, lung, heart) of SGC-7901 xenograft mice; assay: Biodistribution: fluorescence imaging of excised tumor and organs; format: in vivo, BALB/c-nu/nu mice; conditions: FITC labeled, 1 µg/g, i.v., 3 h after injection
# SGC-7901 cells = assay: Immunofluorescence staining of SGC-7901 cells; format: cell-based; conditions: 5 µM FITC-labeled peptide, 37 °C, 10 min, co-stained with anti-CD44v6 antibody
# Summary of the method: as §1
# [4] = tested on: CD44v3–v10 over expressed HEK-293 cells; format: binding, human; conditions: in words; 1×10^10 pfu/well, 37 °C, 1 h
# Summary of the method: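 HEK-293 cells were transfected with a CD44v3–v10 plasmid or an empty plasmid, and assayed 48 h later. Candidate or unrelated phages (1×10^10 pfu/well) were bound for 1 h at 37 °C, then washed six times. Detection used goat anti-M13 (1:200), HRP secondary (1:5,000) and TMB, read at OD450. Selectivity = (ODpv – ODbv)/(ODpc – ODbc), with backgrounds from cells without phage. Triplicate, mean ± SD.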
# [5] = tested on: SGC-7901 subcutaneous GC xenograft; assay: In vivo fluorescence imaging of SGC-7901 xenograft models; parameters: species or system BALB/c-nu/nu mice; conditions: FITC labeled, 1 µg/g body weight, tail vein
# Summary of the method: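 Male BALB/c nude mice (4–5 weeks, 20–25 g) received 5×10^6 SGC-7901 cells subcutaneously in the axilla, and tumours grew about 3 weeks to 1 cm3. Mice were randomised to two groups of ten. Each group received FITC-peptide probe or FITC-scrambled peptide, 1 µg/g via the tail vein. Under isoflurane, five mice per group were imaged every half hour until the probe was excreted. Signal was expressed as (p/sec/cm2/sr)/(µW/cm2), mean ± SE.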
# CD44v3–v10 protein = CD44v3–v10 protein (Homo sapiens, UniProt P16070); assay: Binding affinity to CD44v3–v10 protein
# Sequence of CD44v3–v10 protein (P16070 21-699 isoform P16070-4 limits assumed): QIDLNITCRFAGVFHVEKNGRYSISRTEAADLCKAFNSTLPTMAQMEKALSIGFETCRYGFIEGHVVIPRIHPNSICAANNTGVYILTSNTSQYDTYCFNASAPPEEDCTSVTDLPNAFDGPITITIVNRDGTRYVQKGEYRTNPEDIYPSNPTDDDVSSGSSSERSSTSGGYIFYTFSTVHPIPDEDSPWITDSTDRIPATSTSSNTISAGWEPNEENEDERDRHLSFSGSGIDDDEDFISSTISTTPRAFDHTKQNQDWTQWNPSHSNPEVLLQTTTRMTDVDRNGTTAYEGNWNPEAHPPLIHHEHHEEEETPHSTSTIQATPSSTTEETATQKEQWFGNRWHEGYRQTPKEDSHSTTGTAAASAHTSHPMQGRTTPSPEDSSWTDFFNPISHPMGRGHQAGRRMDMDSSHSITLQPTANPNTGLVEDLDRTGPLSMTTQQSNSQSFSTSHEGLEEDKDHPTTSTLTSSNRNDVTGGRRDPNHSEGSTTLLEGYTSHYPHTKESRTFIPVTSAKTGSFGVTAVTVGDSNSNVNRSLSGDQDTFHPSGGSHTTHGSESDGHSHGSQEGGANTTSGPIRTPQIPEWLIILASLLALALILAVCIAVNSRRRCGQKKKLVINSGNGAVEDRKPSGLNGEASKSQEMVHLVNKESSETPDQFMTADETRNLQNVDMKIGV
# Summary of the method: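 Biotin-labelled peptide at a range of concentrations was incubated with immobilised recombinant CD44v3–v10 protein, with BSA as the comparison surface. Bound peptide was read as OD values, as in the competitive ELISA. Kd came from fitted binding curves and Scatchard plots. A scrambled peptide was the control. Each point was measured three times, mean ± SD.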
# [6] = tested on: Recombinant CD44v3–v10 protein; assay: Competitive inhibition ELISA on recombinant CD44v3–v10 protein; format: binding, human; conditions: in words; CD44v3–v10 protein 1 µg/well; various peptide concentrations; n = 3
# Summary of the method: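 Plates were coated with recombinant CD44v3–v10 protein (1 µg/well) and preincubated with candidate or control peptide at various concentrations. Candidate phage binding was then read by phage ELISA: goat anti-M13 (1:200), HRP secondary (1:5,000), TMB, OD450. Inhibition = 100% – 100%×(ODt – ODb)/(ODi – ODb), where ODb is wells lacking anti-M13 antibody.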
sequence,measurement,setting,value
EHDNTGMLYSVD [control peptide],Fluorescent staining of MKN-45,MKN-45 cells,only background staining
same,Fluorescent staining of CD44v3–v10 over expressed HEK-293,[1],only background staining
same,Fluorescent staining of HEK-293 transfected with empty plasmid,[2],only background staining
same,Fluorescent staining of MKN-28,MKN-28 cells,only background staining
same,Distribution in liver and kidney,[3],distributed in liver and kidney
same,Strong fluorescence on excised tumor tissue (mice positive/total),[3]; five mice per group,not control group
same,Fluorescent staining of SGC-7901,SGC-7901 cells,only background staining
ELTVMGYYPGMS [C3],Binding activity / affinity / selectivity ranking in phage ELISA,[4],highest binding activity and frequency; also recorded: second highest selectivity; also recorded: highest affinity
"ELTVMGYYPGMS [ELT, ELTVMGYYPGMS]",Elimination (fluorescence signal four hours after injection),[5]; 4 h,nearly undetectable
same,Time of top fluorescent intensity in tumor,[5]; n = 5,3 h
same,Kd,CD44v3–v10 protein,611 nM
same,Distribution in liver and kidney,[3],distributed in liver and kidney
THMPSDPGMNLL,Inhibition of candidate phage binding by displayed peptide,[6],dose-dependent manner
THMPSDPGMNLL [C1],Binding activity / affinity / selectivity ranking in phage ELISA,[4],highest binding activity and frequency; also recorded: considerable affinity
